Results published in ChEMBL document CHEMBL3351942, “Rexinoids isolated from Sophora tonkinensis with a gene expression profile distinct from the synthetic rexinoid bexarotene” (J Nat Prod, 2014).
Active and inactive are the calls of the source. No cut-off for these calls is given here.

Key:
[1] = Activation of LXR in mouse C2C12 cells assessed as induction of SREBP1 mRNA expression at 10 uM after 24 hrs in presence of T0901317 by quantitative RT-PCR analysis; format: cell-based
Method in brief: (§1)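 C2C12 myoblasts grown in DMEM/10% FBS, differentiated at confluence in 2% horse serum, medium changed every other day for 5 days; myotubes treated 24 h with or without T0901317 (1 μM). Total RNA, DNase-treated, oligo(dT) RT from 0.5 μg, SYBR green qPCR; normalized to β-actin (delta-delta Ct), fold over vehicle; mean ± SD of four determinants, one of two experiments.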

C2C12 = test: Induction of HMOX-1 mRNA level in mouse C2C12 cells at 10 uM after 24 hrs by quantitative RT-PCR analysis; format: functional, cell-based
Method in brief: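 C2C12 myoblasts were differentiated in 2% horse serum, with medium changed every other day for 5 days. The myotubes were then exposed to compound at 10 μM for 24 h. mRNA was measured by SYBR green qRT-PCR from 0.5 μg total RNA, normalized to β-actin (ΔΔCt), and expressed as fold of vehicle. Four determinants, representative of two experiments.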

[2] = Activation of LXR in mouse C2C12 cells assessed as induction of LPL mRNA expression at 10 uM after 24 hrs in presence of T0901317 by quantitative RT-PCR analysis; format: cell-based; method in brief: as §1
[3] = target: T1, Peroxisome proliferator-activated receptor delta (Mus musculus) (UniProt P35396); test: Activation of PPARdelta in mouse C2C12 cells assessed as induction of FABP3 mRNA expression at 10 uM after 24 hrs in presence of GW501516 by quantitative RT-PCR analysis; format: cell-based
T1 sequence (whole entry): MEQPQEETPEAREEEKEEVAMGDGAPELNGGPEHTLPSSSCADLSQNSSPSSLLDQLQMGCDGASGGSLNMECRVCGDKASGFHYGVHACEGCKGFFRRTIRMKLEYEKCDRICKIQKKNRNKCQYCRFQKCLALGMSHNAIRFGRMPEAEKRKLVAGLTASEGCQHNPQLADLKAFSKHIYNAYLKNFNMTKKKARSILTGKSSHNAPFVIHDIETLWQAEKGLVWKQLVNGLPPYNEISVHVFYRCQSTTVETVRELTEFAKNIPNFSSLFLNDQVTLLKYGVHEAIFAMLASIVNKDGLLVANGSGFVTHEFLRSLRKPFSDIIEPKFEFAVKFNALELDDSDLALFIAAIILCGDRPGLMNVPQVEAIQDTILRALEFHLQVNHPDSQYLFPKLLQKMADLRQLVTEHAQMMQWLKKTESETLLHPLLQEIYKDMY
Method in brief: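 Differentiated C2C12 myotubes (2% horse serum, 5 days) exposed 24 h with or without PPARδ agonist GW501516 (1 μM). mRNA quantified by SYBR green real-time RT-PCR, normalized to β-actin by delta-delta Ct, and expressed as fold induction vs vehicle; means ± SD of four determinants from one of two independent experiments; one-way ANOVA with Bonferroni.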

RAW264.7 = test: Activation of RXR/LXR heterodimer in mouse RAW264.7 cells assessed as potentiation of T0901317-induced increase in ABCA1 mRNA level at 10 uM by quantitative RT-PCR analysis; format: cell-based
Method in brief: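 RAW264.7 macrophages in DMEM/10% FBS, exposed 24 h with or without LXR agonist T0901317; ABCA1 mRNA by SYBR green qRT-PCR, β-actin-normalized, fold vs vehicle; means ± SD of three determinants, one of three independent experiments; one-way ANOVA, Bonferroni.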

[4] = target: T2, Retinoic acid receptor RXR-alpha (Homo sapiens) (UniProt P19793); test: Binding affinity to RXRalpha (unknown origin) by receptor-SRC1 cofactor complex formation assay
T2 sequence (whole entry): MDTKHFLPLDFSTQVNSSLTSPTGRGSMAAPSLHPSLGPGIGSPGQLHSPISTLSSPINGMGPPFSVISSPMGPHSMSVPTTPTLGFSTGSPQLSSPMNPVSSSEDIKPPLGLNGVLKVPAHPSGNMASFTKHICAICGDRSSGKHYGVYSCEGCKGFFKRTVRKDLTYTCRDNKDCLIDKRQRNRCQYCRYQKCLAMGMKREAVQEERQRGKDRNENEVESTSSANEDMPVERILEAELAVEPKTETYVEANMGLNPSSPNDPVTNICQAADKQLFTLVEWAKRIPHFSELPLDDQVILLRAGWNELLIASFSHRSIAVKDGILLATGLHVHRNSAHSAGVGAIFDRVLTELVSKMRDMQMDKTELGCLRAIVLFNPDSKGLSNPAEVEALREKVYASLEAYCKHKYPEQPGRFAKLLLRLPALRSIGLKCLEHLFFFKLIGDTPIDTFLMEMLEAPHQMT
Method in brief: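 Ligand-dependent binding of RXR isotype to coactivator SRC-1 in an NR cofactor kit, detected with HRP-conjugated anti-RXR antibody at OD450. The full agonist CD3254 defined 100% and vehicle 0%. Efficacy was taken as maximum B/Bmax% and potency as EC50.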

Homo sapiens = species on record: Homo sapiens; test: Activation of PPARgamma/RXR heterodimer in human hepatoma cells assessed as potentiation of rosiglitazone-induced increase in ANGPTL4 mRNA level at 10 uM by quantitative RT-PCR analysis; format: cell-based
Method in brief: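 HLE human hepatoma cells (DMEM, 10% FBS, 37 °C, 5% CO2) treated with or without rosiglitazone; ANGPTL4 mRNA by SYBR green qRT-PCR, β-actin-normalized delta-delta Ct, fold vs vehicle; means ± SD of three determinants, representative of three experiments.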

SMILES: CC(C)=CCc1cc([C@@H]2CC(=O)c3ccc(O)c(CC=C(C)C)c3O2)cc2c1OC(C(C)(C)O)C2 (some centres not stated)
- Activity [1]: inactive
- Activity (C2C12): Active
- Activity [2]: Active
- Activity [3]: Active
- Activity (RAW264.7): Active
- Activity [4]: inactive
- Activity (Homo sapiens): Active
